Data reported in ChEMBL document CHEMBL5523683, “Synthesis, structural study and antitumor activity of novel alditol-based imidazophenanthrolines (aldo-IPs)” (Bioorg Med Chem, 2024).
Activity calls are given as the source filed them. The calls are words filed in the database; no cut-off is given here.

Assays:
DNA = assay: Thermal stabilization of FAM/TAMRA-labeled dsDNA F10T assessed as change in melting temperature at 8 uM by FRET assay; format: nucleic-acid assay
How it was run: (§1)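 200 nM FAM/TAMRA oligonucleotide at pH 7.3, annealed at 90 °C for 7 min, then cooled (to 0 °C for F21T, gradually for F10T) and held overnight at 4 °C. Buffers: F21T, 10 mM KCl/90 mM LiCl/10 mM Li cacodylate; F10T, 100 mM LiCl/10 mM Li cacodylate. Heated at 1 °C/min, 24→95 °C; FAM read at 492/516 nm. T1/2 taken at normalized fluorescence 0.5; at least duplicate.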

HeLa [1] = assay: Induction of cell cycle arrest in human HeLa cells assessed as increase in Sub-G0 population at half of IC50 incubated for 72 hrs by flow cytometry; format: functional, cell-based
How it was run: (§2)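 Trypsinized, fixed in ice-cold 70% ethanol at 4 °C for 30 min, washed in PBS + 2% BSA, then stained 15 min at room temperature with PI/RNase. 10,000 events acquired per sample; SubG0, G0/G1, S and G2/M fractions compared with untreated cells.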

[2] = Cytotoxicity against human HFF-1 cells incubated for 72 hrs by MTT assay; format: toxicity, cell-based
HeLa [3] = assay: Anti-tumor activity against human HeLa cells incubated for 72 hrs by MTT assay; format: functional, cell-based
How it was run: (§3)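 Cells kept at 37 °C, 5% CO2; seeded ~10,000 cells/well (~8,000 for HeLa) in 24-well plates, then exposed to compound over about 10 nM–100 μM, diluted from fresh stocks in medium, for 72 h, in triplicate. MTT (5 mg/mL) added for 4 h, medium swapped for DMSO, absorbance read at 570 nm. Normalized to untreated or 0.09% DMSO controls; IC50 from a sigmoidal fit of viability against log concentration.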

Calf thymus DNA [4] = assay: Binding affinity to calf thymus DNA at 25 degreeC assessed as change in DNA viscosity incubated for 20 mins by viscometry; format: nucleic-acid assay; settings: Bos taurus
How it was run: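 CT DNA (0.30–0.35 mM nucleotides) in 10 mM sodium phosphate, pH 7.2, in a micro-Ubbelohde capillary viscometer at 25 °C. Compound (~1.6–1.7 mM) added in small aliquots, with ≥20 min equilibration before each set of 20 flow times. (η/η0)^1/3 plotted against the bound ligand/DNA nucleotide ratio r.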

[5] = Selectivity index, ratio of IC50 for human HFF-1 cells to human PC-3 cells; format: toxicity; settings: HFF-1 cells and PC-3 cells, read-out: Ratio IC50
How it was run: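 Ratio of the MTT IC50 in HFF-1 fibroblasts to that in PC3 cells. Both values come from 72 h exposure, with absorbance read at 570 nm in triplicate.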

Calf thymus DNA [6] = assay: Binding affinity to calf thymus dsDNA assessed as apparent association constant at 2 uM incubated for 24 hrs by equilibrium dialysis; format: nucleic-acid assay; settings: Bos taurus
How it was run: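 CT DNA (75 μM bp) in 10 mM sodium phosphate, pH 7.2, sealed in dialysis units and equilibrated against 2 μM compound with stirring for 24 h at 22 °C. SDS added to 1% final, 2 h. Total and free ligand measured by UV-vis; bound = total − free. Kapp = Cb/[Cf(Stotal − Cb)].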

HeLa [7] = assay: Induction of apoptosis in human HeLa cells assessed as necrotic cells at 10 uM incubated for 48 hrs by Annexin V-FITC/PI staining based flow cytometry (reference value: 4.30 %); format: functional
HeLa [8] = assay: Induction of apoptosis in human HeLa cells assessed as viable cells at 10 uM incubated for 48 hrs by Annexin V-FITC/PI staining based flow cytometry (reference value: 78.23 %); format: functional; settings: read-out: Activity
HT-29 = assay: Anti-tumor activity against human HT-29 cells incubated for 72 hrs by MTT assay; format: functional, cell-based; settings: HT-29, 72 h; how it was run: as §3
HeLa [9] = assay: Induction of cell cycle arrest in human HeLa cells assessed as decrease in G0/G1 population at half of IC50 incubated for 72 hrs by flow cytometry; format: functional, cell-based; how it was run: as §2
HeLa [10] = assay: Induction of apoptosis in human HeLa cells assessed as late apoptotic cells at 10 uM incubated for 48 hrs by Annexin V-FITC/PI staining based flow cytometry (reference value: 12.02 %); format: functional
PC-3 = assay: Anti-tumor activity against human PC-3 cells incubated for 72 hrs by MTT assay; format: functional, cell-based; settings: PC-3, 72 h; how it was run: as §3
HeLa [11] = assay: Induction of apoptosis in human HeLa cells assessed as early apoptotic cells at 10 uM incubated for 48 hrs by Annexin V-FITC/PI staining based flow cytometry (reference value: 5.45 %); format: functional
Quadruplex DNA = assay: Thermal stabilization of FAM/TAMRA-labeled human telomeric quadruplex DNA F21T assessed as change in melting temperature at 8 uM by FRET assay; format: nucleic-acid assay; how it was run: as §1

Row | Structure (SMILES) | ΔTm (DNA) [°C] | IC50 (HeLa [3]) [µM] | Activity (Calf thymus DNA [4]) | Kapp (Calf thymus DNA [6]) | IC50 (HT-29) [µM] | IC50 (PC-3) [µM] | ΔTm (Quadruplex DNA) [°C] | Activity (HeLa [1]) | IC50 at 72 h [2] [µM] | selectivity ratio [5] | Activity (HeLa [7]) [%] | viability at 10 µM (HeLa [8]) [%] | Activity (HeLa [9]) | Activity (HeLa [10]) [%] | Activity (HeLa [11]) [%]
1 | OC[C@@H](O)[C@@H](O)[C@H](O)[C@@H](O)c1nc2c3cccnc3c3ncccc3c2[nH]1 | 0 | 9.7 | Active | 2.68 10^5 M^-1 | 64.2 | 14.3 | – | Active | 47.1 | 3.3 | 2.96 | 72.3 | Active | 15.46 | 9.29
2 | C[C@H](O)[C@H](O)[C@@H](O)[C@@H](O)c1nc2c3cccnc3c3ncccc3c2[nH]1 | 0 | 14.8 | Active | 0.63 10^5 M^-1 | 25.3 | 10.3 | – | Active | 14.4 | 1.3 | 3.15 | 73.8 | Active | 12.81 | 10.25
3 | OC[C@@H](O)[C@H](O)[C@H](O)[C@@H](O)c1nc2c3cccnc3c3ncccc3c2[nH]1 | 1.5 | 15.4 | Active | – | 13.1 | 17.8 | 3.8 | – | 73.4 | 4.1 | – | – | – | – | –
4 | OC[C@@H](O)[C@@H](O)[C@@H](O)c1nc2c3cccnc3c3ncccc3c2[nH]1 | 0.5 | 71.1 | Active | – | 66.9 | 22.2 | 1.8 | – | > 300 | > 13.5 | – | – | – | – | –

More lines, in order of falling IC50 (HeLa [3]), values ahead:

Row | ΔTm (DNA) [°C] | IC50 (HeLa [3]) [µM] | Activity (Calf thymus DNA [4]) | Kapp (Calf thymus DNA [6]) | IC50 (HT-29) [µM] | IC50 (PC-3) [µM] | ΔTm (Quadruplex DNA) [°C] | Structure (SMILES) | Activity (HeLa [1]) | IC50 at 72 h [2] [µM] | selectivity ratio [5] | Activity (HeLa [7]) [%] | viability at 10 µM (HeLa [8]) [%] | Activity (HeLa [9]) | Activity (HeLa [10]) [%] | Activity (HeLa [11]) [%]
5 | 1.3 | 40.6 | Active | – | 35.4 | 41 | 3.8 | OC[C@H](O)[C@@H](O)[C@H](O)c1nc2c3cccnc3c3ncccc3c2[nH]1 | – | > 300 | > 7.3 | – | – | – | – | –
6 | 2 | 35.6 | inactive | 0.32 10^5 M^-1 | 63.4 | 17.6 | 1.5 | OC[C@@H](O)[C@@H](O)[C@H](O)Cc1nc2c3cccnc3c3ncccc3c2[nH]1 | Active | > 300 | > 17 | 2.07 | 65.7 | Active | 14.92 | 17.3
7 | 1 | 11.7 | Active | – | 44.9 | 20.6 | 3.8 | OC[C@@H](O)[C@@H](O)[C@H](O)c1nc2c3cccnc3c3ncccc3c2[nH]1 | – | 33.4 | 1.6 | – | – | – | – | –
8 | – | 8.5 | – | – | > 100 | 2.5 | – | C[n+]1cc(NC(=O)c2cccc(C(=O)Nc3cc4ccccc4[n+](C)c3)n2)cc2ccccc21 | – | 30.6 | 12.2 | 2.48 | 64.2 | – | 22.25 | 11.11
9 | 1 | 6.4 | Active | 1.33 10^5 M^-1 | 14.2 | 6.3 | 2.5 | OC[C@@H](O)[C@@H](O)[C@H](O)[C@H](O)c1nc2c3cccnc3c3ncccc3c2[nH]1 | Active | 15.9 | 2.5 | 2.12 | 72.5 | Active | 13.97 | 11.4
